Measurements reported in ChEMBL document CHEMBL3421540, “Ensemble-based virtual screening for cannabinoid-like potentiators of the human glycine receptor α1 for the treatment of pain” (J Med Chem, 2015).
Active and inactive are the calls of the source. The calls are words filed in the database; no cut-off is given here.

Key:
Assay type in all cases: cell-based
[1] = target: T1, Glycine receptor subunit alpha-1 (Homo sapiens) (UniProt P23415); experiment: Potentiation of human GlyR-alpha1 expressed in Xenopus laevis oocytes assessed as induction of glycine-activated currents at 10 uM after 1 to 4 days by two-electrode voltage clamp assay relative to control
T1 sequence (whole entry): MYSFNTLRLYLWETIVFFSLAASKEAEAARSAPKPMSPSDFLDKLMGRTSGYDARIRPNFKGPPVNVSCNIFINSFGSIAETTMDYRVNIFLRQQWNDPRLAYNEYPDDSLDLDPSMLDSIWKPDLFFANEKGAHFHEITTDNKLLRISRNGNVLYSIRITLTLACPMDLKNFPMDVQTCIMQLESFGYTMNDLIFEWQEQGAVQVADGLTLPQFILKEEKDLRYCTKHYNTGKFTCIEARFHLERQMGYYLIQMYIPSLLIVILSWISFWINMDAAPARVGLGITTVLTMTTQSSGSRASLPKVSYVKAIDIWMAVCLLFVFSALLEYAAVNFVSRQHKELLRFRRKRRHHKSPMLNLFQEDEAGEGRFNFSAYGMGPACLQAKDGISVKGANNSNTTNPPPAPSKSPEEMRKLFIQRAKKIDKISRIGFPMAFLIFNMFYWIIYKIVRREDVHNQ
Procedure, shortened: (§1)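 RNA for hGlyR-α1 (25−50 ng) injected into stage 5−6 Xenopus laevis oocytes held at 17 °C in modified Barth's solution; two-electrode voltage clamp 1−4 days post-injection at −60 mV holding potential. Bath: 96 mM NaCl, 2 mM KCl, 1.8 mM CaCl2, 1 mM MgCl2, 5 mM HEPES, pH 7.0. Compound coapplied with glycine at EC5; potentiation of current scored.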

[2] = target: T1, Glycine receptor subunit alpha-1 (Homo sapiens); experiment: Potentiation of human GlyR-alpha1 expressed in Xenopus laevis oocytes assessed as induction of glycine-activated currents at 1 uM after 1 to 4 days by two-electrode voltage clamp assay relative to control; procedure, shortened: as §1
[3] = target: T2, Glycine receptor subunit alpha-1 (Homo sapiens, UniProt P23415); experiment: Potentiation of human GlyR-alpha1 expressed in Xenopus laevis oocytes assessed as induction of glycine-activated currents after 1 to 4 days by two-electrode voltage clamp assay
T2 sequence (P23415 whole entry): T1 sequence (whole entry)
Procedure, shortened: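 hGlyR-α1 RNA (25−50 ng) injected into stage 5−6 Xenopus oocytes, held at 17 °C in modified Barth's solution. Recorded 1−4 days later by two-electrode voltage clamp at −60 mV in 96 mM NaCl, 2 mM KCl, 1.8 mM CaCl2, 1 mM MgCl2, 5 mM HEPES, pH 7.0. Compounds coapplied with glycine at EC5, up to 10 μM. EC50 values also derived.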

[4] = target: Neuronal acetylcholine receptor subunit alpha-7 (Homo sapiens) (UniProt P36544); experiment: Modulation of human alpha7 nAChR expressed in Xenopus laevis oocytes assessed as effect on acetylcholine-induced currents at 10 uM after 1 to 4 days by two-electrode voltage clamp assay relative to control
Procedure, shortened: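 α7 nAChR RNA (25−50 ng) injected into stage 5−6 Xenopus oocytes, kept at 17 °C in modified Barth's solution. Two-electrode voltage clamp at −60 mV, 1−4 days post-injection. Bath: 96 mM NaCl, 2 mM KCl, 1.8 mM CaCl2, 1 mM MgCl2, 5 mM HEPES, pH 7.0. Compound coapplied with acetylcholine at EC50, used because of fast desensitization.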

Chain of Neuronal acetylcholine receptor subunit alpha-7 (Homo sapiens) (P36544 whole entry): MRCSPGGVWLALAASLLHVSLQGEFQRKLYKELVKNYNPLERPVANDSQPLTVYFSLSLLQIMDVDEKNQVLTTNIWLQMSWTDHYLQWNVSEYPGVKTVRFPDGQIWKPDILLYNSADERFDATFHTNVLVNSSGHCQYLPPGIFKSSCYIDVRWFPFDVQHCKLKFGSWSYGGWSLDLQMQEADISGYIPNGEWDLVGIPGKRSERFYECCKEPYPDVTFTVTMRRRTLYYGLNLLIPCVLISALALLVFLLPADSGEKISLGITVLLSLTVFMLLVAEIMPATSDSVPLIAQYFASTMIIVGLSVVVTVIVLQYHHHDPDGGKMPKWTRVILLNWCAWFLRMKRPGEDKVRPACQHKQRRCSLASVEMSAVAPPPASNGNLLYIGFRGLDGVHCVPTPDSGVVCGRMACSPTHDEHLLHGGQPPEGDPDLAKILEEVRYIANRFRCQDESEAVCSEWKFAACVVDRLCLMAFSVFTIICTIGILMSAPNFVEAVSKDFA

Structure (SMILES) | %max [1] [%] | Activity [2] [%] | EC50 [3] [µM] | Activity [4]
CCCc1nc2c(C)cc(-c3nc4ccccc4n3C)cc2n1Cc1ccc(-c2ccccc2C(=O)O)cc1 | 210 | 120 | 3.2 | 
C[C@@H](NCCCc1cccc(C(F)(F)F)c1)c1cccc2ccccc12 | 210 | 182 | 0.32 | inactive
COc1ccc(-c2ccc3cc(C(=O)O)ccc3c2)cc1C12CC3CC(CC(C3)C1)C2 | 260 | 172 | 1.3 | inactive
CC1=C(CC(=O)O)c2cc(F)ccc2/C1=C\c1ccc([S+](C)[O-])cc1 (centres undefined) |  |  | 0.38 | inactive
O=C1NCN(c2ccccc2)C12CCN(CCCC(c1ccc(F)cc1)c1ccc(F)cc1)CC2 |  |  | 1.2 | 
COc1cc(OC)c(NC(=O)Nc2cc(C)on2)cc1Cl | 103 | 102 |  | 
Cc1nc2c([nH]1)-c1ccccc1N(C(=O)c1ccc(NC(=O)c3ccccc3-c3ccccc3)cc1)CC2 | 107 | 106 |  | 
COc1ccc(CCN2CCC(Nc3nc4ccccc4n3Cc3ccc(F)cc3)CC2)cc1 [ASTEMIZOLE] | 280 | 122 | 4.2 | 
C=C1CC[C@H](O)C/C1=C/C=C1\CCC[C@]2(C)[C@@H]([C@H](C)CCCC(C)C)CC[C@@H]12 [CHOLECALCIFEROL] | 220 | 216 | 0.4 | inactive
CCCCCc1cc(O)c2c(c1)OC(C)(C)[C@@H]1CCC(C)=C[C@@H]21 [DRONABINOL] | 260 | 162 | 1.3 | 
C[C@]12C=CC(=O)N[C@@H]1CC[C@@H]1[C@@H]2CC[C@]2(C)[C@@H](C(=O)Nc3cc(C(F)(F)F)ccc3C(F)(F)F)CC[C@@H]12 [DUTASTERIDE] |  |  | 0.33 | inactive
OC(c1cc(C(F)(F)F)nc2c(C(F)(F)F)cccc12)C1CCCCN1 (centres undefined) [MEFLOQUINE] | 220 | 126 | 2.5 | 
O=c1[nH]c2ccccc2n1C1CCN(CCCC(c2ccc(F)cc2)c2ccc(F)cc2)CC1 [PIMOZIDE] | 510 | 219 | 1.7 | inactive
CNC(=O)c1cc(Oc2ccc(NC(=O)Nc3ccc(Cl)c(C(F)(F)F)c3)c(F)c2)ccn1 [REGORAFENIB] | 200 | 116 | 1.8 | 
Cc1nc2n(c(=O)c1CCN1CCC(c3noc4cc(F)ccc34)CC1)CCCC2 [RISPERIDONE] | 190 | 180 | 0.32 | inactive
